Values after ≈ are worked out from the molar mass of the structure shown.
Tests used:
Format in all cases: functional, Salmonella enterica subsp. enterica serovar Typhimurium
Salmonella typhimurium [1] = assay: Antimicrobial activity against Salmonella enterica serovar Typhimurium CHS14 tolC::Kan with GyrA D87G mutant
Summary of the method: (§1)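 MICs measured by broth microdilution on the Sensititre automated system and interpreted by CLSI broth microdilution standards. Ciprofloxacin was also tested by agar dilution, widening the range to 0.0075–128 μg/ml. Quality control strains were E. coli ATCC 25922 and 35218, E. faecalis ATCC 29212, S. aureus ATCC 29213 and P. aeruginosa ATCC 27853.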

Salmonella typhimurium [2] = assay: Antimicrobial activity against Salmonella enterica serovar Typhimurium CHS18 tolC::Kan with GyrA S38F mutation; summary of the method: as §1
Salmonella typhimurium [3] = assay: Antimicrobial activity against Salmonella enterica serovar Typhimurium S21 acrAB::Kan
Summary of the method: (§2)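 MICs by automated broth microdilution panels, interpreted to CLSI broth microdilution standards. Ciprofloxacin additionally tested by agar dilution across 0.0075 to 128 μg/ml. Quality control strains: E. coli ATCC 25922 and 35218, Enterococcus faecalis ATCC 29212, S. aureus ATCC 29213, P. aeruginosa ATCC 27853. Test strains are kanamycin-marked deletion mutants of ground-beef isolate S21.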

Salmonella typhimurium [4] = assay: Antimicrobial activity against Salmonella enterica serovar Typhimurium S21-3 with GyrA S83F, ParC S80I mutation; summary of the method: as §1
Salmonella typhimurium [5] = assay: Antimicrobial activity against Salmonella enterica serovar Typhimurium CHS38 acrAB::Kan with GyrA D87G mutation; summary of the method: as §1
Salmonella typhimurium [6] = assay: Antimicrobial activity against Salmonella enterica serovar Typhimurium S21-2 tolC::Kan with GyrA S83F, ParC S80I mutation; summary of the method: as §1
Salmonella typhimurium [7] = assay: Antimicrobial activity against Salmonella enterica serovar Typhimurium CS3 gyrA+ with GyrA S83F, D87N, ParC S80I mutation; summary of the method: as §1
Salmonella typhimurium [8] = assay: Antimicrobial activity against Salmonella enterica serovar Typhimurium CHS38 gyrA+ with GyrA D87G mutation; summary of the method: as §1
Salmonella typhimurium [9] = assay: Antimicrobial activity against Salmonella enterica serovar Typhimurium S21; summary of the method: as §1
Salmonella typhimurium [10] = assay: Antimicrobial activity against Salmonella enterica serovar Typhimurium CHS18 acrAB::Kan with GyrA S38F mutation; summary of the method: as §1
Salmonella typhimurium [11] = assay: Antimicrobial activity against Salmonella enterica serovar Typhimurium S21-2 gyrA+ with ParC S80I mutation; summary of the method: as §1
Salmonella typhimurium [12] = assay: Antimicrobial activity against Salmonella enterica serovar Typhimurium CS9 tolC::Kan with GyrA S83F, D87N, ParC S80I mutation; summary of the method: as §1
Salmonella typhimurium [13] = assay: Antimicrobial activity against Salmonella enterica serovar Typhimurium CS9 gyrA+ with GyrA S83F, D87N, ParC S80I mutation; summary of the method: as §1
Salmonella typhimurium [14] = assay: Antimicrobial activity against Salmonella enterica serovar Typhimurium S21-3 acrAB::Kan with GyrA S83F, ParC S80I mutation; summary of the method: as §1
Salmonella typhimurium [15] = assay: Antimicrobial activity against Salmonella enterica serovar Typhimurium CHS18 gyrA+ with GyrA S38F mutation; summary of the method: as §1
Salmonella typhimurium [16] = assay: Antimicrobial activity against Salmonella enterica serovar Typhimurium S21-2 with GyrA S83F, ParC S80I mutation; summary of the method: as §1
Salmonella typhimurium [17] = assay: Antimicrobial activity against Salmonella enterica serovar Typhimurium S21-4 with GyrA S83F, ParC S80I mutation; summary of the method: as §1
Salmonella typhimurium [18] = assay: Antimicrobial activity against Salmonella enterica serovar Typhimurium CS3 acrAB::Kan with GyrA S83F, D87N, ParC S80I mutation; summary of the method: as §1
Salmonella typhimurium [19] = assay: Antimicrobial activity against Salmonella enterica serovar Typhimurium CS1 acrAB::Kan with GyrA S83F, D87N, ParC S80I mutation; summary of the method: as §1
Salmonella typhimurium [20] = assay: Antimicrobial activity against Salmonella enterica serovar Typhimurium S21-4 tolC::Kan with GyrA S83F, ParC S80I mutation; summary of the method: as §1
Salmonella typhimurium [21] = assay: Antimicrobial activity against Salmonella enterica serovar Typhimurium S21-1 GyrA S83F mutant; summary of the method: as §1
Salmonella typhimurium [22] = assay: Antimicrobial activity against Salmonella enterica serovar Typhimurium GyrA S21-1 acrAB::Kan with GyrA S83F mutation; summary of the method: as §1
Salmonella typhimurium [23] = assay: Antimicrobial activity against Salmonella enterica serovar Typhimurium S21-1 tolC::Kan with GyrA S83F mutation; summary of the method: as §1
Salmonella typhimurium [24] = assay: Antimicrobial activity against Salmonella enterica serovar Typhimurium S21-3 tolC::Kan with GyrA S83F, ParC S80I mutation; summary of the method: as §1
Salmonella typhimurium [25] = assay: Antimicrobial activity against Salmonella enterica serovar Typhimurium CS3 with GyrA S83F, D87N, ParC S80I mutation; summary of the method: as §1
Salmonella typhimurium [26] = assay: Antimicrobial activity against Salmonella enterica serovar Typhimurium CS9 with GyrA S83F, D87N, ParC S80I mutation; summary of the method: as §1
Salmonella typhimurium [27] = assay: Antimicrobial activity against Salmonella enterica serovar Typhimurium S21-1 gyrA+; summary of the method: as §1
Salmonella typhimurium [28] = assay: Antimicrobial activity against Salmonella enterica serovar Typhimurium CHS38 with GyrA D87G mutation; summary of the method: as §1
Salmonella typhimurium [29] = assay: Antimicrobial activity against Salmonella enterica serovar Typhimurium S21-4 acrAB::Kan with GyrA S83F, ParC S80I mutation; summary of the method: as §1
Salmonella typhimurium [30] = assay: Antimicrobial activity against Salmonella enterica serovar Typhimurium S21-4 gyrA+ with ParC S80I mutation; summary of the method: as §1
Salmonella typhimurium [31] = assay: Antimicrobial activity against Salmonella enterica serovar Typhimurium CS9 acrAB::Kan with GyrA S83F, D87N, ParC S80I mutation; summary of the method: as §1
Salmonella typhimurium [32] = assay: Antimicrobial activity against Salmonella enterica serovar Typhimurium S21-2 acrAB::Kan with GyrA S83F, ParC S80I mutation; summary of the method: as §1
Salmonella typhimurium [33] = assay: Antimicrobial activity against Salmonella enterica serovar Typhimurium CS1 tolC::Kan with GyrA S83F, D87N, ParC S80I mutation; summary of the method: as §1
Salmonella typhimurium [34] = assay: Antimicrobial activity against Salmonella enterica serovar Typhimurium CHS38 tolC::Kan with GyrA D87G mutation; summary of the method: as §1
Salmonella typhimurium [35] = assay: Antimicrobial activity against Salmonella enterica serovar Typhimurium CHS14 with GyrA D87G mutation; summary of the method: as §1
Salmonella typhimurium [36] = assay: Antimicrobial activity against Salmonella enterica serovar Typhimurium S21 gyrA+; summary of the method: as §1
Salmonella typhimurium [37] = assay: Antimicrobial activity against Salmonella enterica serovar Typhimurium CHS14 acrAB::Kan with GyrA D87G mutation; summary of the method: as §1
Salmonella typhimurium [38] = assay: Antimicrobial activity against Salmonella enterica serovar Typhimurium S21-3 gyrA+ with ParC S80I mutation; summary of the method: as §1
Salmonella typhimurium [39] = assay: Antimicrobial activity against Salmonella enterica serovar Typhimurium CS1 gyrA+ with GyrA S83F, D87N, ParC S80I mutation; summary of the method: as §1
Salmonella typhimurium [40] = assay: Antimicrobial activity against Salmonella enterica serovar Typhimurium CS3 tolC::Kan with GyrA S83F, D87N, parC S80I mutation; summary of the method: as §1
Salmonella typhimurium [41] = assay: Antimicrobial activity against Salmonella enterica serovar Typhimurium S21 tolC::Kan; summary of the method: as §2
Salmonella typhimurium [42] = assay: Antimicrobial activity against Salmonella enterica serovar Typhimurium CHS18 with GyrA S38F mutation; summary of the method: as §1
Salmonella typhimurium [43] = assay: Antimicrobial activity against Salmonella enterica serovar Typhimurium CHS14 gyrA+ with GyrA D87G mutation; summary of the method: as §1
Salmonella typhimurium [44] = assay: Antimicrobial activity against Salmonella enterica serovar Typhimurium CS1 with GyrA S83F, D87N, ParC S80I mutation; summary of the method: as §1

Structure (SMILES): O=C(O)c1cn(C2CC2)c2cc(N3CCNCC3)c(F)cc2c1=O [CIPROFLOXACIN]
- MIC (Salmonella typhimurium [1]): < 0.015 mg/L
- MIC (Salmonella typhimurium [2]): 0.03 mg/L (≈ 0.0905 µM)
- MIC (Salmonella typhimurium [3]): < 0.015 mg/L
- MIC (Salmonella typhimurium [4]): 32 mg/L (≈ 96.6 µM)
- MIC (Salmonella typhimurium [5]): 0.03 mg/L (≈ 0.0905 µM)
- MIC (Salmonella typhimurium [6]): 0.12 mg/L (≈ 0.362 µM)
- MIC (Salmonella typhimurium [7]): 0.03 mg/L (≈ 0.0905 µM)
- MIC (Salmonella typhimurium [8]): < 0.015 mg/L
- MIC (Salmonella typhimurium [9]): < 0.015 mg/L
- MIC (Salmonella typhimurium [10]): 0.03 mg/L (≈ 0.0905 µM)
- MIC (Salmonella typhimurium [11]): 0.25 mg/L (≈ 0.754 µM)
- MIC (Salmonella typhimurium [12]): 2 mg/L (≈ 6.04 µM)
- MIC (Salmonella typhimurium [13]): 0.03 mg/L (≈ 0.0905 µM)
- MIC (Salmonella typhimurium [14]): 0.25 mg/L (≈ 0.754 µM)
- MIC (Salmonella typhimurium [15]): 0.06 mg/L (≈ 0.181 µM)
- MIC (Salmonella typhimurium [16]): 4 mg/L (≈ 12.1 µM)
- MIC (Salmonella typhimurium [17]): 256 mg/L (≈ 773 µM)
- MIC (Salmonella typhimurium [18]): 4 mg/L (≈ 12.1 µM)
- MIC (Salmonella typhimurium [19]): 4 mg/L (≈ 12.1 µM)
- MIC (Salmonella typhimurium [20]): 0.25 mg/L (≈ 0.754 µM)
- MIC (Salmonella typhimurium [21]): 0.25 mg/L (≈ 0.754 µM)
- MIC (Salmonella typhimurium [22]): 0.06 mg/L (≈ 0.181 µM)
- MIC (Salmonella typhimurium [23]): 0.06 mg/L (≈ 0.181 µM)
- MIC (Salmonella typhimurium [24]): 0.25 mg/L (≈ 0.754 µM)
- MIC (Salmonella typhimurium [25]): 16 mg/L (≈ 48.3 µM)
- MIC (Salmonella typhimurium [26]): 16 mg/L (≈ 48.3 µM)
- MIC (Salmonella typhimurium [27]): 0.015 mg/L (≈ 0.0453 µM)
- MIC (Salmonella typhimurium [28]): 0.06 mg/L (≈ 0.181 µM)
- MIC (Salmonella typhimurium [29]): 0.25 mg/L (≈ 0.754 µM)
- MIC (Salmonella typhimurium [30]): 4 mg/L (≈ 12.1 µM)
- MIC (Salmonella typhimurium [31]): 4 mg/L (≈ 12.1 µM)
- MIC (Salmonella typhimurium [32]): 0.12 mg/L (≈ 0.362 µM)
- MIC (Salmonella typhimurium [33]): 2 mg/L (≈ 6.04 µM)
- MIC (Salmonella typhimurium [34]): < 0.015 mg/L
- MIC (Salmonella typhimurium [35]): 0.12 mg/L (≈ 0.362 µM)
- MIC (Salmonella typhimurium [36]): < 0.015 mg/L
- MIC (Salmonella typhimurium [37]): < 0.015 mg/L
- MIC (Salmonella typhimurium [38]): 2 mg/L (≈ 6.04 µM)
- MIC (Salmonella typhimurium [39]): 0.03 mg/L (≈ 0.0905 µM)
- MIC (Salmonella typhimurium [40]): 2 mg/L (≈ 6.04 µM)
- MIC (Salmonella typhimurium [41]): < 0.015 mg/L
- MIC (Salmonella typhimurium [42]): 0.12 mg/L (≈ 0.362 µM)
- MIC (Salmonella typhimurium [43]): < 0.015 mg/L
- MIC (Salmonella typhimurium [44]): 16 mg/L (≈ 48.3 µM)

Reference: ChEMBL document CHEMBL1142136, “Contribution of target gene mutations and efflux to decreased susceptibility of Salmonella enterica serovar typhimurium to fluoroquinolones and other antimicrobials” (2007)
